INS promoter act: activators of insulin promoter-driven GFP, primary screen, imaging, TRM-6 cells, eGFP reporter, cell count. plate-scaled: unstimulated 0, stimulated control 100. activation, % at 2 µM. 130,000 compounds, 0.81% hits. AID 1296, 2008;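 active = activation at 2 µM above a set limit, confirmed on inspection of the cell images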;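 also: share of cells whose green reporter signal exceeds an intensity cutoff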
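System: human fetal islet-derived TRM-6 cells with tamoxifen-inducible insulin promoter–eGFP reporter; input: seeding density of 1,000 cells per well; buffer or medium: Low-glucose (5.5 mM) medium with tamoxifen; incubation: compound exposure 48 h, 37 °C; measured by: high-content imaging of fixed cells with Hoechst nuclear stain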
An asterisk follows results filed as active. This excerpt belongs to a sample that is enriched for hits.

SMILES	INS promoter act
Cc1ccc(N(C(=O)CCl)C(C(=O)NC2CCCCC2)c2cccnc2)cc1C (stereo not drawn)	163.2
CCCn1c(Nc2ccccc2)nc2ccccc21	9.7
O=[N+]([O-])c1ccc(N/N=C/c2ccc[nH]2)cc1	244.8*
CCN(CC)C(=O)/C(=C\c1ccc(Br)cc1)NC(=O)c1ccccc1OC	-3.2
CC(C)Cc1ccc(/C=C/C(=O)N2CCCCC2)cc1	-2.6
Cc1ccc(C)c(OCC(=O)NCC(C)C)c1C	113.3
CS(=O)(=O)N(CC(N)=O)c1cccc(Br)c1	513.8*
CCn1nnc(-c2ccccc2NS(=O)(=O)c2ccc(S(=O)(=O)N(C)C3CCCCC3)cc2)n1	3.1
Cc1c(N2C(=O)C(=O)/C(=C(/O)c3ccc(Cl)cc3)C2c2ccccc2)c(=O)n(-c2ccccc2)n1C (stereo not drawn)	3.3
COc1ccc(S(=O)(=O)N2CCOCC2)cc1NC(=O)COc1cccnc1[N+](=O)[O-]	138.9
Cc1ccc(-c2nnc3c(C(F)(F)F)nc4ccccc4n23)cc1	3.6
O=C(COC(=O)CCCN1C(=O)c2cccc3cccc(c23)C1=O)Nc1cccc(C(F)(F)F)c1	-6.7
CCOc1ccc([N+](=O)[O-])c(N)c1	-3.4
Cc1ccc(/C=C(\C#N)c2nc3ccccc3[nH]2)s1	-96.2
O=C(N/N=C/c1ccc([N+](=O)[O-])o1)C1CC1	-5.6
CCc1ccc(-c2nnn(CCC(=O)OC)n2)cc1	-6.1
Cc1ccccc1NC(=O)c1cccc2nc3ccccc3nc12	233.3*
COc1cc(/C=N\Nc2nc3ccccc3o2)cc(OC)c1OC	468.8*
CC(C)=CC(=O)OCC(=O)NC1CCCc2ccccc21 (stereo not drawn)	-5.3
Cc1cc(C)c2c(=O)[nH]c(SCC(=O)c3ccc(C)c(C)c3)nc2n1	9.1
Cc1nn(-c2ccc(C(=O)O)cc2)c(C)c1Oc1ccccc1O	8.1
CC(=O)c1ccc(NC(=O)N2CCN(c3cccc(Cl)c3)CC2)cc1	-9.5
Cc1ccc(S(=O)(=O)N(C)C)cc1NC(=O)COC(=O)c1ccc2c(c1)OCO2	102.9
O=C(COn1nnc2ccc(C(F)(F)F)cc21)Nc1c(Cl)cccc1Cl	0.0
CCc1ccc2nc3sc(C(=O)O)cc3cc2c1	7.7
SMILES	INS promoter act
CCCNC(=O)CN(CCc1ccccc1)S(C)(=O)=O	92.9*
CN(CC(=O)Nc1cccc([N+](=O)[O-])c1)S(=O)(=O)c1ccccc1	0.0
CC(=O)c1cnc2c(-c3ccc(Cl)cc3)cnn2c1C	584.6*
CCOCCN1CCN(C(=O)CN2CCCC2=O)CC1	8.1
Cn1cc(CC(=O)NCCN2CCOCC2)c2ccccc21	0.0
CCNc1ccc(Br)cc(C(=O)/C=C/c2ccccc2Cl)c1=O	800.0*
COC(=O)COn1c(SC(C)C)nc2ccccc2c1=O	6.9
COC(=O)Nc1ccccc1C(=O)N1CCC(O)(c2ccc(Cl)cc2)CC1	0.0
CCCc1nccn1S(=O)(=O)c1cc(OC)ccc1OC	-75.0
Cc1cc(C(=O)COC(=O)Cc2n[nH]c(=O)c3ccccc23)c(C)n1-c1ccc2c(c1)OCCO2	-6.1
O=C(NCc1ccccn1)c1ccc(Br)s1	528.6*
CCCC(C)c1nnc(NC(=O)c2cc(C(=O)OC)cc([N+](=O)[O-])c2)s1 (stereo not drawn)	-6.7
O=C(/C=C/c1ccccc1Cl)NCc1cccs1	177.8
COc1ccc(OCC(=O)NCCc2c[nH]c3ccccc23)cc1	7.1
COc1ccc(/C=C/C(=O)NCCSCc2ccco2)cc1	0.0
CN(C)S(=O)(=O)c1ccc(C(=O)Nc2ccccc2F)cc1	7.1
Cc1cccc(Cn2ccc(NC(=O)c3ccc4c(c3)OCO4)n2)c1	7.1
Cn1c(SCC(=O)NNC(=O)Cc2ccccc2)nnc1-c1ccccc1	8.8
Nc1c(C(=O)Nc2ccc(S(=O)(=O)N3CCCC3)cc2)sc2nc3ccc(OC(F)(F)F)cc3cc12	231.0*
O=C(CNC1CCCCC1)NN=C(c1ccccc1)c1ccccc1	113.3
CCCCN(CCCC)S(=O)(=O)c1c(C)[nH]c(=O)[nH]c1=O	-72.7
Cc1ccc(N(C(=O)Cn2nnc(-c3ccccc3)n2)C(C(=O)NC2CCCCC2)c2ccccn2)cc1C (stereo not drawn)	343.8*
CC(C)(C)N(C(=O)Cn1nnc(-c2ccc(F)cc2)n1)C(C(=O)NC1CCCC1)c1ccncc1 (stereo not drawn)	132.4
O=C(c1ccco1)N1CCN(c2ccc([N+](=O)[O-])c(N3CCOCC3)c2)CC1	-6.7
COc1ccc(/C=C2/C(=O)N=C3SCCN32)cc1	2.9
COc1cc2c(cc1NC(=O)COc1ccc3ccccc3c1)oc1ccccc12	-7.1
CC(C)Cn1c(SCC(=O)N2CCCCC2)nc2ccccc2c1=O	268.8
COc1cc(/C=C2\SC(=Nc3ccc(N4CCOCC4)cc3)N(C)C2=O)ccc1OC(C)C(=O)O (stereo not drawn)	-6.7

From PubChem BioAssay
